Measured values: article PMC5558854 (Molecular cell, 2017)
Where no end group is shown, it is not given here. [ ]: non-standard residue; d: D form. The star is where a group is joined. FITC = O=C1OC2(c3ccc(O)cc3Oc3cc(O)ccc32)c2ccc(NC(=S)*)cc21; pY = N[C@@H](Cc1ccc(OP(=O)(O)O)cc1)C(=O)O

Tests used:
Csk^AS [1] = experiment: Reconstituted cellular system for Lck activation; format: cell-based; conditions: HEK 293 cells with CD45, Csk^AS, 3-IB-PP1 5 μM, 1 min, 37 °C, immunoblot
Csk^AS [2] = conditions: analog-sensitive allele of Csk; ref Schoenborn et al., 2011; cited from earlier work
J.Lck cells = experiment: Intracellular calcium measurement by flow cytometry; format: cell-based, human; conditions: J.Lck cells expressing Lck Y192E/A variants; Indo-1 AM, 37 °C, flow cytometry (Figure S2)
tyrosine phosphatases = experiment: Total protein phosphotyrosine immunoblot after pervanadate treatment; format: cell-based, human; conditions: J.Lck cells, Lck Y192E/A variants; pervanadate 100 μM; immunoblot (Figure S2B)
Summary of the method: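 Jurkat-derived cells grown in RPMI with 10% FBS and 2 mM glutamine at 37 °C, 5% CO2. Lck-reconstituted lines checked by immunoblot and sequencing. Cells rinsed in RPMI, resuspended at 5 × 10^6 cells/mL and rested 15 min at 37 °C, then left unstimulated or given pervanadate (100 μM). Lysis in 1% NP-40 (final) with […], NaF, EDTA, PMSF, protease inhibitors and PP2 (25 μM). Immunoblot read-out.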

[3] = target: GST Lck SH2 Y192E (human Lck SH2 domain, residues 123-227) (human, UniProt P06239 123-227, Y192E); experiment: fluorescence polarisation
Chain of GST Lck SH2 Y192E (human Lck SH2 domain, residues 123-227) (P06239 123-227 Y192E): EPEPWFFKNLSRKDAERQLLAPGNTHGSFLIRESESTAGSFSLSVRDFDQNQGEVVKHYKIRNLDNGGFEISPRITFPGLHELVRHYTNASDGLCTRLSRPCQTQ

[4] = target: GST Lck SH2 protein (human Lck SH2 domain, residues 123-227, WT) (human, UniProt P06239 123-227); experiment: fluorescence polarisation
Chain of GST Lck SH2 protein (human Lck SH2 domain, residues 123-227, WT) (P06239 123-227): as the sequence (P06239 123-227 Y192E) above, with E70Y counted along it

Molecule: CC(C)(C)n1nc(Cc2cccc(I)c2)c2c(N)ncnc21 [3-IB-PP1]
- CD8/ζ-chain phosphorylation upon Csk^AS inhibition (Csk^AS [1]; N=3, Lck Y192E/A variants): only a minimal increase
- C-terminal tail (Y505) phosphorylation upon Csk^AS inhibition (Csk^AS [1]; CD8/ζ, N=3, Lck Y192F): the Y192F mutant is dephosphorylated by CD45
- inhibition of Csk^AS (Csk^AS [2]): inhibited

Molecule: C[C@H](CCC(=O)O)C[C@H](C)C[C@H](C)C(=O)/C=C(\O)[C@H](C)C[C@H](C)C/C=C/[C@@H](C)[C@@H](O)[C@@H](C)[C@@H](O)C[C@@H]1CC[C@@](C)([C@H]2CC[C@@](C)([C@@H](C)O)O2)O1 [ionomycin]
- calcium response to ionomycin (J.Lck cells): responded robustly

Molecule: pervanadate
- Lck autophosphorylation upon pervanadate treatment (tyrosine phosphatases): robust autophosphorylation

Molecule: {FITC}-TEGQ[pY]QPQP [FITC-TEGQ[pY]QPQP, phosphopeptide of the Lck C-terminal tail]
- binding result [3]: binds
- binding result [4]: binds
